SMILES strings stand for the structures. pIC50, pKi: −log10 of the molar value.

Series [1] deals with T1, Amine oxidase [flavin-containing] A (Rattus norvegicus, UniProt P21396).
T1 sequence (P21396 whole entry): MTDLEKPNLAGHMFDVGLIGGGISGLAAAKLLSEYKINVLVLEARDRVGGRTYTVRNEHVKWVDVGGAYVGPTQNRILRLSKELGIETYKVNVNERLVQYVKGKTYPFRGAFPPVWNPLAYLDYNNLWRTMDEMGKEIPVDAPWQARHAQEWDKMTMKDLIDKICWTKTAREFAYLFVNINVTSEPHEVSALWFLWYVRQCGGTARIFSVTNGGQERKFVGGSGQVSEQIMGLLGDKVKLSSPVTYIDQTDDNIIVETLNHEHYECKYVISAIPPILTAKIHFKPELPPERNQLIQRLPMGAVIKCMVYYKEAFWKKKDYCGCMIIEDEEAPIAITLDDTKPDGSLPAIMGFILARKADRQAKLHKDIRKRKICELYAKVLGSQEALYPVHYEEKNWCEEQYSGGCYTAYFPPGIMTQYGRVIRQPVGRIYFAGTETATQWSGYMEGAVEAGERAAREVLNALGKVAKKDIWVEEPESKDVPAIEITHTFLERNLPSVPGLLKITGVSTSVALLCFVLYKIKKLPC
The experiment in a line: Ex vivo value for inhibition of MAO A of rats sacrificed 2 hr after po administration. The class given is organism-based. The method, boiled down: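 Rats dosed orally, killed 2 h later; brain MAO A inhibition then measured ex vivo.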

The target in series [2] is T1, Amine oxidase [flavin-containing] A. The experiment in a line: Inhibitory concentration against rat brain mitochondrial monoamine oxidase A. In short, it runs like this:
(§1)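 Rat brain mitochondrial MAO extract preincubated with inhibitor 15 min at 37 °C in 50 mM potassium phosphate pH 7.4. [3H]serotonin added at 0.2 μM final, then 20 min incubation. Pargyline 2 mM blanks. Stopped with HCl, products extracted into ethyl acetate/toluene and counted radiometrically. Triplicates; IC50 from mean % inhibition vs log concentration.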

Series [3] has the same target. Description: Inhibition of the enzyme MAO A which was not completely reverserved after 24 hr of dialysis after po administration to rat (brain). The class given is organism-based. The following applies: in vivo.
The target of series [4] is T2, Amine oxidase [flavin-containing] B (Rattus norvegicus, UniProt P19643).
T2 sequence (P19643 whole entry): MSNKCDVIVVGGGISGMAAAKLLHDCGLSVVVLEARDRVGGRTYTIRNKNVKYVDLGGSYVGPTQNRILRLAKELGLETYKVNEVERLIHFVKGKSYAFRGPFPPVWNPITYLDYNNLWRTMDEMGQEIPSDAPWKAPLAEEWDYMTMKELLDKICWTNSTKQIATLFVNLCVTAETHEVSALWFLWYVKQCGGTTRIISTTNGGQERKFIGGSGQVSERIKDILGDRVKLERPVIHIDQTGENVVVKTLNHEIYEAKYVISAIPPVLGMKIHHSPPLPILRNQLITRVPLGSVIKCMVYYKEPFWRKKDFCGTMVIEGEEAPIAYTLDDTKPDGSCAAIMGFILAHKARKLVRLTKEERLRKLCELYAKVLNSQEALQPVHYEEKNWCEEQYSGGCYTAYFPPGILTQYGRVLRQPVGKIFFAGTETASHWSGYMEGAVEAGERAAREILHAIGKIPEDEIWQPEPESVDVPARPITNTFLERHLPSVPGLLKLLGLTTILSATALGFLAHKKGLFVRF
The experiment in a line: Inhibitory activity against rat brain mitochondrial Monoamine oxidase B at 10 uM. In short, it runs like this:
(§2)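 Rat brain mitochondrial MAO extract preincubated with inhibitor 15 min at 37 °C in 50 mM potassium phosphate pH 7.4. [14C]phenethylamine added at 10 μM final, then 20 min incubation. Pargyline 2 mM blanks. Stopped with HCl, products extracted into ethyl acetate/toluene and counted radiometrically. Triplicates; IC50 from mean % inhibition vs log concentration.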

In series [5] the target is T2, Amine oxidase [flavin-containing] B. The experiment in a line: Inhibitory activity against rat brain mitochondrial Monoamine oxidase B. The method, boiled down: as §2
The target is the same in series [6]. Description: Inhibitory activity against Monoamine oxidase B; NS=not significant at 0.001 uM. In short, it runs like this:
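Rat brain mitochondrial MAO extract preincubated with or without inhibitor 15 min at 37 °C in 50 mM potassium phosphate, pH 7.4. [14C]phenethylamine was then added to 10 μM final and incubated 20 min. Blanks contained 2 mM pargyline. Products were extracted into ethyl acetate/toluene and counted by scintillation. Triplicates at each inhibitor concentration; mean percent inhibition.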

Series [7] addresses T1, Amine oxidase [flavin-containing] A. Description: Inhibitory concentration against Monoamine oxidase A. The method, boiled down:
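Rat brain mitochondrial MAO extract was preincubated ± inhibitor 15 min at 37 °C in 50 mM potassium phosphate (pH 7.4), then given [3H]serotonin at 0.2 μM final for 20 min. Blanks contained 2 mM pargyline. Products went into ethyl acetate/toluene for scintillation counting. Triplicates per concentration; IC50 extrapolated from mean % inhibition vs log concentration plots.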

The target is the same in series [8]. The experiment in a line: Inhibition of the enzyme Monoamine oxidase A which was not completely reverserved after 24 hr of dialysis after 20 mg/kg po administration. Format: organism-based. Also noted: dose 20 mg/kg, route oral. The conditions noted are these: in vivo.
Series [9] deals with T2, Amine oxidase [flavin-containing] B. Description: Inhibitory activity against rat brain mitochondrial Monoamine oxidase B at < 1 uM. The method, boiled down: as §2
Series [10] has as its target T1, Amine oxidase [flavin-containing] A. The experiment in a line: Inhibitory concentration against rat brain mitochondrial Monoamine oxidase A at <1 uM. The method, boiled down: as §1
Series [11] has the same target. The experiment in a line: Inhibitory concentration against rat brain mitochondrial Monoamine oxidase A at 10 uM. The method, boiled down: as §1
Series [12] shares this target. Description: Inhibition of the enzyme Monoamine oxidase A which was not completely reverserved after 24 hr of dialysis. The method, boiled down: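 Reversibility: MAO extract preincubated with or without inhibitor 15 min at 37 °C, in duplicate, then dialysed 24 h at 4 °C with shaking against 0.1 M potassium phosphate pH 7.4, 5% sucrose, 1 mM dithiothreitol, buffer changed ca. 3 and 19 h. Undialysed portions held at 4 °C; both assayed together for MAO activity.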

In series [13] the target is T2, Amine oxidase [flavin-containing] B. Description: Inhibitory activity against rat brain mitochondrial Monoamine oxidase B at 0.1 uM. The method, boiled down:
as §2

Series [14] addresses T1, Amine oxidase [flavin-containing] A. Description: Inhibitory concentration against rat brain mitochondrial Monoamine oxidase A at 0.1 uM. In short, it runs like this:
as §1

Series [15] has the same target. The experiment in a line: Inhibition of the enzyme Monoamine oxidase A which was not completely reverserved after 24 hr of dialysis after po administration to rat (brain). Format: organism-based. The following applies: in vivo.
The target in series [16] is T2, Amine oxidase [flavin-containing] B. Description: Inhibitory activity against rat brain mitochondrial Monoamine oxidase B;NS=not significant at 0.1 uM. In short, it runs like this: as §2
Series [17] has as its target T1, Amine oxidase [flavin-containing] A. The experiment in a line: Inhibitory concentration against rat brain mitochondrial Monoamine oxidase A at 1 uM. In short, it runs like this: as §1
Series [18] concerns the target T2, Amine oxidase [flavin-containing] B. The experiment in a line: Inhibitory activity against rat brain mitochondrial Monoamine oxidase B at 1 uM. In short, it runs like this:
as §2

Series [19] has the same target. The experiment in a line: Inhibitory activity against rat brain mitochondrial Monoamine oxidase B; NS=not significant at 1 uM. In short, it runs like this:
as §2

For series [20] the target is unchanged. Description: Inhibitory activity against rat brain mitochondrial Monoamine oxidase B at 0.3 uM. In short, it runs like this:
as §2

As a reminder, the pKi is the negative decadic logarithm of the Ki, by convention in mol/L. A higher pKi goes with a low Ki. One may read the pIC50 as −log10 of the IC50, conventionally taken in molar units. A lower pIC50 goes with a large IC50. What is called inhibition is the change of the read-out against control, counted positive when it falls. `CCc1ccc2c(c1)C(=O)c1ccc(C3=NCCN3)cc1S2(=O)=O` had a negative-log Ki (pKi) in series [1] of 8.40. Besides, in [2], the pIC50 was 8.00. The Reversible in [3] came out at 11%. For the same compound, in series [4], the inhibition at 10 µM stood at 27%.

Regarding `c1cc2c(cc1C1=NCCN1)Sc1cc(C3=NCCN3)ccc1O2`, the pIC50 is 6.00 in series [2] and 5.00 in series [5].

The term Inhibition denotes the change of the read-out against control, counted positive when it falls. Low values mean a response near the control, high ones a response far below the control. As to `Cc1nnc(-c2ccc3c(c2)OOc2ccccc2C3=O)o1`, the Inhibition entry in series [6] is “Not Active”. This compound also showed a pIC50 in series [7] of 8.70. In series [8], this compound came in with a Reversible of 12%.

Regarding `CCOc1ccc2oc3cc(-c4nnn(CC)n4)ccc3c(=O)c2c1`, the Inhibition in series [9] is 32%; in [10], 6%.

On to `CC1CN=C(c2ccc3c(c2)S(=O)(=O)c2ccccc2C3=O)N1` (stereo not drawn), for which the inhibition at 10 µM in series [4] stood at 49%; in series [11], 36%.

For `COc1ccc2c(c1)C(=O)c1ccc(-c3nnc(C)o3)cc1S2(=O)=O`, the pIC50 in series [2] was 9.00; in series [5], 7.00. In addition, the Reversible in series [12] is 14%.

As to `CCCOc1ccc2c(c1)C(=O)c1ccc(C3=NCCN3C(C)=O)cc1S2(=O)=O`, the inhibition at 0.1 µM in [13] turned out to be 20%; in [14], 16%.

Turning to `Cc1ccc2c(c1)C(=O)c1ccc(C3=NCCN3)cc1S2(=O)=O`, the pIC50 in [2] was 7.70. The inhibition at 10 µM in series [4] stood at 0%. Further, the Reversible in series [12] was 26%.

`CCN(C)c1ccc2c(c1)C(=O)c1ccc(C3=NCCN3)cc1S2(=O)=O`: the pIC50 in series [2] was 7.40. This compound also gave a Reversible in series [15] of 20%. Also, the IC50 result in [16] was “Not Active”.

With `c1ccc(Cn2c3ccccc3c3cc(C4=NCCN4)ccc32)cc1`, the results for the inhibition at 10 µM in series [4] and in series [11] were 61% and 20%, respectively.

`O=S1(=O)c2ccccc2Oc2ccc(C3=NCCN3)cc21` showed a negative-log IC50 (pIC50) in series [2] of 7.40. In [9], this compound gave an Inhibition of 59%. In addition, in series [12], the Reversible is 16%.

As to `CCn1nnc(-c2ccc3c(=O)c4cc(O)ccc4oc3c2)n1`, the pIC50 in [2] was 5.70; in [5] it was 7.00.

`c1ccc2c(c1)Cc1cc(C3=NCCN3)ccc1-2`: the inhibition at 1 µM was found to be 59% in [17] and 11% in [18].

`CC(C)(C)c1ccc2c(c1)C(=O)c1ccc(C3=NCCN3)cc1S2(=O)=O` had a negative logarithm of the IC50 (pIC50) in series [2] of 6.10. The IC50 entry in series [19] is listed as “Not Active”. Besides, the Reversible in [12] was found to be 56%.

As to `CC(C)c1ccc2c(c1)C(=O)c1ccc(-c3nnn(C)n3)cc1S2(=O)=O`, the inhibition at 0.1 µM in [13] is -30%. The same compound showed a pIC50 in series [2] of 8.30. Also, the Reversible in [12] is listed as 0%.

`CC(C)c1ccc2c(c1)C(=O)c1ccc(C3=NCCN3)cc1S2(=O)=O`: in series [13], the inhibition at 0.1 µM worked out at 0%. The pIC50 in series [2] is 7.30. This compound also returned a Reversible in series [12] of 40%.

For the compound `O=C1c2ccccc2S(=O)(=O)c2cc(C3=NCCN3)ccc21`, in series [1], the pKi is 7.10. The pIC50 in series [2] was 6.52. The Reversible in series [3] is reported as 100%. The inhibition at 0.3 µM in series [20] came out at 3%.

Regarding `O=C1c2ccccc2S(=O)(=O)c2cc(-c3nn[nH]n3)ccc21` [DOXANTRAZOLE], the inhibition at 10 µM in [4] came to 1%; in series [11], 9%.

The values are drawn from ChEMBL document CHEMBL1129565, “Selective inhibitors of monoamine oxidase. 3. Structure-activity relationship of tricyclics bearing imidazoline, oxadiazole, or tetrazole groups” (J Med Chem, 1996).
